Where “and” joins values, the source holds several entries; their conditions need not be identical. Equal values may be shown once.
Experiments:
[1] = target: T1, Muscarinic acetylcholine receptor (Rattus norvegicus) (UniProt P08482+P08483+P08485+P08911+P10980); experiment: Percentage inhibition for Muscarinic acetylcholine receptor at concentration 10 e-5M
Procedure, shortened: (§1)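 Rat striatum homogenized in 10 vol distilled water, diluted to 200 vol of wet tissue weight with 50 mM Na-K phosphate buffer pH 7.4 (1 mL ≈ 5 mg wet tissue). [3H]quinuclidinyl benzilate (final 1.26 nM) plus drug in 10% ethanol, 37 °C for 60 min. Nonspecific binding defined with dexetimide (final 1 μM). Rapid GF/B filtration, three ice-cold buffer rinses, liquid scintillation counting.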

[2] = system: Rattus norvegicus; experiment: Inhibition of stress-induced ulcer formation in rats by 10 mg/kg p.o. administration.; assay type: functional; details: for inhibition in vivo at 10 mg/kg: Rattus norvegicus; for Inhibition: 10 mg/kg
Procedure, shortened: (§2)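 Rats, 190-210 g, fasted 17 h with water allowed. Compound given orally 10 min before stress, 0.5 mL/100 g. Restrained in stress cage and immersed in 23 ± 1 °C water for 7 h without food or water. CO2 kill, stomach opened along greater curvature, total glandular ulcer length (mm) measured. % inhibition = (control − treated)/control × 100. Student's t test.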

[3] = system: Rattus norvegicus; experiment: The antiulcer activity against stress-induced ulcer in rats by 30 mg/kg peroral administration.; assay type: functional; details: route oral; procedure, shortened: as §2
[4] = target: Muscarinic acetylcholine receptor; experiment: Binding affinity was measured for Muscarinic acetylcholine receptor; assay type: protein assay; procedure, shortened: as §1
[5] = target: T1, Muscarinic acetylcholine receptor (Rattus norvegicus); experiment: Percentage inhibition for Muscarinic acetylcholine receptor at concentration 10 e-6M; assay type: protein assay; procedure, shortened: as §1
[6] = target: T1, Muscarinic acetylcholine receptor (Rattus norvegicus); experiment: Percentage inhibition […] concentration 10 e-5M; assay type: protein assay

Structure (SMILES) | inhibition in vivo at 10 mg/kg ([2]; po) | inhibition in vivo at 30 mg/kg [3] | other results
CCN(CC)CCNC1c2ccccc2OCc2ncccc21 (single isomer, unassigned) [listing 1 of 2 here] | – | – | inhibition [1]: 38%
c1ccc2c(c1)OCc1ncccc1C2NCCN1CCOCC1 (stereo not given) | 7% | 73% | –
c1ccc2c(c1)OCc1ncccc1C2NCCN1CCCCC1 (stereo not given) | – | 52% | –
CCN(CC)CCNC1c2ccccc2OCc2ncccc21 (single isomer, unassigned; (+)) | < 63% | – | Ki [4]: 3000 nM
NCCNC1c2ccccc2OCc2ncccc21 (stereo not given) | – | 19% | –
CN1CCN(CC(=O)NC2c3ccccc3OCc3ncccc32)CC1 (stereo not given) | 31% | < 56% | inhibition [5]: 3%
CCN1CCCC(NC2c3ccccc3OCc3ncccc32)C1 (stereo not given) | – | 67% | –
CCN(CC)CCNC1c2cc(F)ccc2OCc2ncccc21 (stereo not given) | < 53% | < 87% | –
Cc1ccc2c(c1)C(N1CCN(C)CC1)c1cccnc1CO2 (stereo not given) | – | 7% | –
CN(C)CCNC1c2ccccc2OCc2ncccc21 (stereo not given) | 24% | 85% | –
CC1CCCC(C)N1CCNC1c2ccccc2OCc2ncccc21 (stereo not given) | – | < 64% | inhibition [5]: 3%
CCN(CC)CCNC1c2cc(Cl)ccc2OCc2ncccc21 (stereo not given) | – | 30% | –
c1ccc2c(c1)OCc1ncccc1C2NCCN1CCCC1 (stereo not given) | 68% | 72% | –
CC1CC[C@H](C)N1CCNC1c2ccccc2OCc2ncccc21 (stereo not given in full) | 64% | 69% | –
CCN(CC)CCNC1c2cc(C)ccc2OCc2ncccc21 (stereo not given) | – | 40% | –
CCN(CC)CCNC1c2ccccc2SCc2ncccc21 (stereo not given) | – | 19% | –
CN1CCN(C2c3ccccc3OCc3ncccc32)CC1 (stereo not given) | – | 76% | inhibition in vivo at 10 mg/kg ([2]; route oral): 28%
CN/C(=N\CCSCc1nc[nH]c1C)NC#N [CIMETIDINE] | – | < 39% | inhibition in vivo at 10 mg/kg ([2]; route oral): 33%

Structure (SMILES) | inhibition in vivo at 10 mg/kg ([2]; po) | inhibition in vivo at 30 mg/kg [3] | other results
CCN(CC)CCNC1c2ccccc2OCc2ncccc21 (single isomer, unassigned) [listing 2 of 2 here] | – | – | Ki [4]: 1100 nM; Inhibition ([2]; route oral): <55%
CCN(CC)CCCNC1c2ccccc2OCc2ncccc21 (stereo not given) | 34% | 55% | –
CCN(CC)CCNC1c2ccccc2Oc2ncccc21 (stereo not given) | 18% | < 60% | –
CC(C)N(CCNC1c2ccccc2OCc2ncccc21)C(C)C (stereo not given) | 61% | 88% | –
c1ccc2c(c1)OCc1ncccc1C2NC1CN2CCC1CC2 (stereo not given) | – | 36% | –
CCN(CC)CCN(C(C)=O)C1c2ccccc2OCc2ncccc21 (stereo not given) | – | 0% | –
O=C(Cn1ccnc1)NC1c2ccccc2OCc2ncccc21 (stereo not given) | 6% | 12% | –
c1cncc(NC2c3ccccc3OCc3ncccc32)c1 (stereo not given) | – | 15% | –
CCN(CC)CCN(CC)C1c2ccccc2OCc2ncccc21 (stereo not given) | – | 33% | inhibition [1]: 15%
CCN(CC)CCNC1c2cccnc2COc2c(C)cccc21 (stereo not given) | < 36% | < 48% | –
CCN(CC)CC(=O)NC1c2ccccc2OCc2ncccc21 (stereo not given) | 10% | 16% | –
CCN(CC)CC(C)NC1c2ccccc2OCc2ncccc21 (stereo not given) | – | 62% | –
CCN(CC)CCNC1c2ccccc2OCc2ncccc21 (stereo in doubt; 11) | – | 85% | Ki [4]: 1600 nM; Inhibition ([2]; route oral): 65% and 57%
CN1CCN(CC(=O)N2c3ccccc3C(=O)Nc3cccnc32)CC1 [PIRENZEPINE] | < 67% | < 86% | –
CC1CCC(C)N1CCNC1c2ccccc2OCc2ncccc21 (stereo not given) | 67% | 94% | –
CCNCCNC1c2ccccc2OCc2ncccc21 (stereo not given) | – | < 55% | –
CC(C)N(CC(=O)NC1c2ccccc2OCc2ncccc21)C(C)C (stereo not given) | 17% | < 45% | inhibition [6]: 12%

Source: ChEMBL document CHEMBL1124081, “Synthesis and antiulcer activity of 5,11-dihydro[1]benzoxepino[3,4-b]pyridines” (J Med Chem, 1988)
